# Experimental data from PubChem BioAssay AID1229 (Sanford-Burnham Center for Chemical Genomics, 2008).
# Screen size: about 190,000 compounds; about 10 (0.005%) were called active. Shown is part of a subset that was picked to be rich in actives. A number with no mark means an inactive call.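 How the source made its calls: active means diaphorase activity raised at least twofold by the compound at 20 µM; inactive means activation factor below 2.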
# Experiment: compounds boosting diaphorase resazurin reduction – biochemical, uHTS, resorufin fluorescence, counter-screen for diaphorase-coupled primary assays, primary screen (AID 1229)
# Conditions: Diaphorase/resazurin coupled assay, 16 min, at 20 µM, active compounds read high, 1 = vehicle wells, 0 = NADH-free wells
# Summary of the method: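 Assay system: Purified diaphorase enzyme from Clostridium kluyveri | Amount: Enzyme 0.07 U/mL final | Dosing: Compound 20 µM once, DMSO 1% | Timing: 16 min reaction at room temperature | Detection: Fluorescence, excitation 544 nm and emission 590 nm | Evaluation: Higher resorufin formation from activation or reduction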
row,SMILES,activation factor
1,CCOC(=O)C(CC)/C(C)=N\NC(=O)c1cccc(C)c1 (stereo unspecified),0.9
2,O=C(CCC(=O)NNc1nc2ccccc2c2nc(-c3ccccc3)nn12)NCCCN1CCCC1=O,0.8
3,Cc1ccccc1C(CC(=O)c1cccs1)C(C#N)C#N (stereo unspecified),0.9
4,CC1CCCCC1NC(=O)/C(C#N)=C/C=C/c1ccccc1[N+](=O)[O-] (stereo unspecified),0.8
5,C/C=C/c1ccc(OCCCCN2CCC(C)CC2)c(OC)c1,1
6,CCOC(=O)C(C)Sc1nnc(CSc2nc3nc(C)cc(C)n3n2)o1 (stereo unspecified),1
7,Cn1c(SCC(=O)Nc2ccc(Br)cc2F)nnc1-c1ccco1,0.9
8,O=[N+]([O-])c1ccccc1SNc1ccccn1,0.8
9,COCCN1C(=O)N[C@@H](c2ccccc2)C(C(=O)OC)=C1C,1
10,COc1cccc(-n2c(=S)[nH]c3c(oc4ccccc43)c2=O)c1,0.3
11,CCOC(=O)CSc1nc(C)cc2c1C(=O)OC2,1
12,COc1cccc(-n2nc(C(=O)N3CCN(Cc4ccccc4)CC3)c3ccccc3c2=O)c1,0.8
13,CC(=O)N(CN1C(=O)C2C3C=CC(C3)C2C1=O)c1cccc(Cl)c1 (stereo unspecified),1.1
14,CCOc1ccc(Oc2nc(C)cc(OC)n2)nn1,0.9
15,CSc1cc(C)[nH]c(=O)n1,0.9
16,CC(C)CCN1CCN(Cc2ccc(C(F)(F)F)cc2)CC1CCO (stereo unspecified),1
17,COc1ccc(-c2csc(-c3cccs3)n2)cc1OC,0.8
18,Cc1cccc(OCCNC(=O)CSc2ccc(C(F)(F)F)cc2[N+](=O)[O-])c1,0.9
19,CCC(C)N(C(=O)COC(=O)C1C(C(=O)OC)=C(C)NC(C)=C1C(=O)OC)C1CCS(=O)(=O)C1 (stereo unspecified),0.9
20,CCCOc1ccc(NC(=O)CC2C(=O)N(C)C(=S)N2Cc2ccc3c(c2)OCO3)cc1 (stereo unspecified),0.8
21,O=C(C1CC1)N1N=C2CCCCC2C1(O)C(F)(F)F (stereo unspecified),0.9
22,Cc1cc(C)cc(OCC(=O)NNC(=O)CCN2C(=O)c3ccccc3C2=O)c1,0.9
23,Cc1cc2c(C)nc(N/N=C/c3ccccc3)nc2o1,0.9
24,CCCn1c(=O)c2c(C(F)(F)F)cc(-c3cccs3)nc2n(CCC)c1=O,1
25,COc1cc(NC(=O)CSc2nnc3ccc(-c4ccncc4)nn23)cc(OC)c1,0.8
26,[O-][n+]1onc2c1CCc1[nH]c(-c3ccccc3)nc1-2,0.9

row,SMILES,activation factor
1,CNC(=O)COc1ccc(S(=O)(=O)Nc2ccccc2)cc1,0.8
2,Cc1c(C2=CCN(S(=O)(=O)c3ccc(Cl)cc3)CC2)c2ccccc2n1C,0.9
3,Cn1cnnc1Sc1ccc(CN2CCN(C3CCCC3)C(CCO)C2)o1 (stereo unspecified),1
4,O=C(Cc1cccs1)Nc1nnc(SCc2ccc(F)cc2)s1,0.9
5,COc1ccc(O)c(C(=O)c2cnc3c(c2)c(-c2ccc(F)cc2)c(C#N)c(=O)n3C)c1,0.9
6,Oc1c(Br)cccc1/C=N/Nc1c(F)c(F)c(F)c(F)c1F,1
7,O=C(NC1CCCC1)C(NS(=O)(=O)c1ccc(Br)s1)c1ccccc1 (stereo unspecified),0.9
8,Cc1ccc(/C(N)=N/OC(=O)COc2ccc(Cl)c(C)c2)cc1,0.9
9,COc1ccc(Br)cc1/C=N/Nc1ccc(Cl)c(C(=O)O)c1,0.9
10,Cc1cccc(-n2c(=O)c3c(C)c(C)sc3n(CC(N)=O)c2=O)c1,1.1
11,C#CCOCCOCCOCCNc1nc(N2CCN(C(=O)[C@H](CCCCN)n3cc([C@@H](N)C(C)CC)nn3)CC2)nc(N2CCN(C(=O)[C@H](Cc3ccc(O)cc3)n3cc([C@@H](N)C(C)CC)nn3)CC2)n1 (stereo partly specified),1.7
12,COC(=O)CCc1sc(Nc2ccc(Br)cc2)nc1-c1ccc(OC)cc1,0.8
13,O=C1NCC(=O)N(Cc2ccccc2)/C1=C/c1ccccc1,1
14,Cc1ccccc1CN1C[C@@H]2C[C@@H](c3ccc4nsnc4c3)N3CCC[C@@]23C1=O,0.8
15,Cc1cc(NC(=O)CSc2nc3ccccc3n2CC(C)C)no1,0.8
16,COC(=O)CSc1ccc2nnc(CCNS(=O)(=O)c3ccc(C)cc3)n2n1,0.7
17,O=C1NC2(CCCCCC2)C(=O)N1CCS(=O)(=O)Oc1ccccc1,1
18,Cc1cc(Cl)ccc1C(=O)C1CCCN(C(=O)CCN2CCCO2)C1 (stereo unspecified),1
19,O=C(CNC(=O)c1ccccc1)NCC(=O)OCC(=O)c1ccccc1,1.1
20,COCC1CCCN(Cc2cn[nH]c2-c2cc3ccccc3o2)C1 (stereo unspecified),0.9
21,CCn1c(COc2c(C)cccc2C)nnc1SCc1nc2ccccc2c(=O)[nH]1,0.7
22,O=c1[nH]c2cccnc2n(CCNc2ncc(C(F)(F)F)cc2Cl)c1=O,0.8
23,CCn1c(SCC(=O)Nc2ccc(C)cc2)nc2nc3c(cc2c1=O)CCCC3,0.9
24,CCCN(CC(=O)Nc1ccc(OC)c(OC)c1)CC(=O)Nc1ccc(F)c(F)c1F,0.9
25,O=C(Nc1ccccc1Cc1ccccc1)c1ccc2c(c1)SC1=NS(=O)(=O)CCN12,0.9
26,O=C(NCc1ccccc1)C1=C[C@@H](c2ccc(C(F)(F)F)cc2)C[C@@H](OCc2ccc(CO)cc2)O1,0.6

row,SMILES,activation factor
1,Cc1ccc(S(=O)(=O)Cc2cc(-c3ccc(Cl)cc3)no2)cc1,0.8
2,Cc1ccc(OCCOCCOc2ccc(Br)cc2/C=N\NC(=O)c2ccncc2)cc1,0.8
3,O=C(CSc1ccc(-c2ccccc2)nn1)NCC1CCCO1 (stereo unspecified),1.1
4,NC1=NC(=O)C(Cc2cccc(Cl)c2Cl)S1 (stereo unspecified),1
5,O=C(CCc1n[nH]c(=O)[nH]c1=O)N/N=C/c1ccc(Br)o1,1
6,CCOC(=O)C1CCN(C(=O)c2ccccc2N(C)S(=O)(=O)c2ccccc2)CC1,1
7,Cc1ccc(S(=O)(=O)N(CC(=O)NN=C2CCN(C)CC2)c2ccc(F)cc2)cc1,0.9
8,COc1ccccc1C(=O)Nc1ccc(OCc2nnc3c4ccccc4c(C)nn23)cc1,0.8
9,O=C(NCCCn1ccnc1)c1cc(-c2ccccc2)on1,1
10,CC(C)CNC(=O)/C=C/C(=O)O,1
11,CCN(CC)CCNCc1ccc(OCc2ccc(Cl)nc2)c(OC)c1,1.1
12,O=S1(=O)CC/C(=N\Nc2ccc(F)cc2)c2ccsc21,0.9
13,O=c1cc(CO)oc(C(Nc2cccc(C(F)(F)F)c2)c2ccccn2)c1O (stereo unspecified),0.7
14,Cc1cc(C)cc(OCC(=O)NCc2cc(C)nc3ccccc23)c1,1
15,Cn1cnnc1SCc1nnc(-c2ccccc2Br)o1,1
16,CC(C(=O)O)n1cnc2sc3c(c2c1=O)CCCC3 (stereo unspecified),0.9
17,CC1=C[C@H]2Cc3cc(C)cc(C)c3S(=O)(=O)[C@@H]2C=C1,0.9
18,CCN(CC)CCOCCOc1ccc(Cl)c2ccccc12,0.8
19,NC(N)=N/N=C/c1ccc(OCc2ccc(Cl)cc2Cl)cc1,2.2 (active)
20,CN1C(=O)/C(=C/c2ccc(C(=O)NC3CCCC3)cc2)Oc2ccccc21,1
21,CN(C)c1ccc(C2Nc3ccccc3C(=O)N2NS(=O)(=O)c2ccccc2)cc1 (stereo unspecified),0.9
22,Cc1ccc2c(c1)C(c1ccccc1)N(C(=O)c1ccc(S(=O)(=O)N3CCOCC3)cc1)CC(=O)N2 (stereo unspecified),1
23,COC(=O)/C=C\C(=O)Nc1cccc([N+](=O)[O-])c1,1.1
24,CNC(=O)c1ccc(NC(=O)c2cccc(C(F)(F)F)c2)cc1,0.9
25,CN(C(=O)CSc1nnc(-c2n[nH]c3ccccc23)o1)c1ccccc1,0.8
26,CN1C=CC=C/C1=C1\SC(=S)N(Cc2ccccc2)C1=O,1

row,SMILES,activation factor
1,CN(C)S(=O)(=O)c1ccc(N2CCCC2=O)c([N+](=O)[O-])c1,0.9
2,C/C(Cn1nnc2ccccc21)=N\OC(=O)c1cc(F)c(F)cc1Cl,0.9
3,CCOC(=O)c1c(/N=C/c2cc(C)ccc2O)sc2c1CCC2,1
4,NS(=O)(=O)c1ccc(NC(=S)NNC(=O)c2cccs2)cc1,0.8
5,Cc1cc(Cl)ccc1NC(=S)NCCCN1CCCC1=O,1
6,O=C(NNC(=S)Nc1ccccc1)c1cccc(S(=O)(=O)N2CCOCC2)c1,0.9
7,C=CCn1c(COc2ccc(F)cc2)nnc1SCC(=O)Nc1cccc(S(N)(=O)=O)c1,1.1
8,O=C(C1=C[C@H](c2coc3ccccc3c2=O)C[C@H](OCc2ccc(CO)cc2)O1)N1CCOCC1,0.8
9,O=C(NC(=S)Nc1ccc2oc(=O)ccc2c1)c1ccc(-c2cccc(Cl)c2Cl)o1,1.1
10,CN1CCNC(=O)C1CC(=O)N1CC=C(c2ccc(F)cc2)CC1 (stereo unspecified),0.9
11,CCC1S/C(=N/N=C/c2ccco2)NC1=O (stereo unspecified),0.9
12,NC(=O)C[C@@H]1NC(=O)CNC(=O)c2cc([N+](=O)[O-])cc(I)c2NCCC(C(N)=O)NC1=O (stereo partly specified),1.1
13,CCOc1ccc(OCc2cccc(C(=O)N(CC)CC)c2)cc1,0.8
14,COc1cc2[nH]c(=S)n(Cc3ccc(F)cc3)c(=O)c2cc1OC,0.9
15,COc1cc(C(=S)NCc2ccccc2)cc(Br)c1O,1
16,COc1cccc(CNC(=O)c2n[nH]c3ccccc23)c1,1
17,COC(=O)C1=NNC2(c3ccc(C)cc3)C(=O)N(c3cccc(C)c3C)C(=O)C12 (stereo unspecified),0.9
18,CCCCn1nc(C(=O)Nc2ccc(S(=O)(=O)Nc3ncccn3)cc2)c2ccccc2c1=O,0.9
19,CNc1[nH]ncc1[N+](=O)[O-],1
20,O=C(COc1cccc(F)c1)Oc1ccc(C(=O)c2ccccc2)cc1,0.9
21,CCCCOc1ccc(C(=O)N/C(=C/C=C/c2ccccc2)C(=O)N2CCOCC2)cc1,0.8
22,COc1ccc(NS(=O)(=O)c2cc(NC(=O)C3CCCCC3)ccc2N2CCOCC2)cc1,1.1
23,CC(C)(C)CC(C)(C)NCC(O)COCCOc1ccc(Br)cc1 (stereo unspecified),0.9
